Blank lines part the entries; values can stand above or below the compound they belong to. Activity calls are given as the source filed them. The calls are words filed in the database; no cut-off is given here.
How the values were obtained:
[1] = target: T1, Peroxisome proliferator-activated receptor gamma (Homo sapiens) (UniProt P37231); test: Effect on GAL4-tagged human PPARgamma LBD expressed in human HepG2 cells incubated for 20 to 22 hrs by luciferase reporter gene assay; type: cell-based
T1 sequence (whole entry): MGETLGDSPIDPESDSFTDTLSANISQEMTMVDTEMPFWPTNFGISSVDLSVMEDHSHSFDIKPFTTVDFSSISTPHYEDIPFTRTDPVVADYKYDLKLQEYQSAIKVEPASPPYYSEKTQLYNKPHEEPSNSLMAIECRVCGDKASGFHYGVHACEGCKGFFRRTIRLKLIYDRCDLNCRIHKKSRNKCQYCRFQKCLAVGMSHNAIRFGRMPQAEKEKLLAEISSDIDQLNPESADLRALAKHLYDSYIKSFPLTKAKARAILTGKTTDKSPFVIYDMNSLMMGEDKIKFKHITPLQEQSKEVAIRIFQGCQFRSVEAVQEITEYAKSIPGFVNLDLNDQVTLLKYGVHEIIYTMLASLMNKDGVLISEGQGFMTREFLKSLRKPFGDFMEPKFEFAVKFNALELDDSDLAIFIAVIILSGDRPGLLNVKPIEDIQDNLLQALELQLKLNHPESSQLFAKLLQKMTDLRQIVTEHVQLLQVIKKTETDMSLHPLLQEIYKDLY

[2] = target: T2, Peroxisome proliferator-activated receptor alpha (Homo sapiens, UniProt Q07869); test: Antagonist activity at GAL4-tagged human PPARalpha LBD expressed in human HepG2 cells assessed as inhibition of Wy14,643-induced receptor transactivation incubated for 20 to 22 hrs by luciferase reporter gene assay; type: cell-based
T2 sequence (Q07869 whole entry): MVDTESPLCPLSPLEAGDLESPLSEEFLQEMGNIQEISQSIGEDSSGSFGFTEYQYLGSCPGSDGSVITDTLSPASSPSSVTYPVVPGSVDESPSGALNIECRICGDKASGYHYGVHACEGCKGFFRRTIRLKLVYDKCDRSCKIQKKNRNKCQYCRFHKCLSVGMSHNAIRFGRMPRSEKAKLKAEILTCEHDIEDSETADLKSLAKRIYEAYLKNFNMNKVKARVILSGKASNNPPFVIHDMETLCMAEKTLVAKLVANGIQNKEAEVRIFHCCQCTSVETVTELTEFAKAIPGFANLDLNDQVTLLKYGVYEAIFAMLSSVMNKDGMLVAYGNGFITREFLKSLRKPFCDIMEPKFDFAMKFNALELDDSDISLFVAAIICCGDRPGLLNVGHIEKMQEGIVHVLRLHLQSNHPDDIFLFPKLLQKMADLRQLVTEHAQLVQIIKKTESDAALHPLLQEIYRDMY

[3] = test system: SW480; test: Antiproliferative activity against human SW480 cells assessed as inhibition of cell growth incubated for 72 hrs by MTT assay; type: functional; settings: for CC50: SW480, 72 h
How it was run: (§1)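 MTT viability assay after 72 h exposure to compound over 0–24 μM, 24 μM being the highest concentration. […] Data are means ± SD of duplicate experiments, five replicates each.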

[4] = test system: HT-29; test: Antiproliferative activity against human HT-29 cells assessed as inhibition of cell growth at 75 uM incubated for 72 hrs by MTT assay relative to control; type: functional; settings: HT-29, 72 h
[5] = organism: Homo sapiens; test: Antiproliferative activity against human PTJ86i cells assessed as inhibition of cell growth incubated for 72 hrs by MTT assay; type: functional; how it was run: as §1
[6] = test system: Capan-2; test: Antiproliferative activity against human Capan2 cells assessed as inhibition of cell growth incubated for 72 hrs by MTT assay; type: functional; settings: for CC50: Capan-2, 72 h; how it was run: as §1
[7] = test system: Capan-2; test: Antiproliferative activity against human Capan2 cells assessed as inhibition of cell growth at 75 uM incubated for 72 hrs by MTT assay relative to control; type: functional; settings: Capan-2, 72 h
[8] = Selectivity index, ratio of CC50 for human HFF1 cells to CC50 for human PTJ64i cells; type: toxicity; settings: HFF1 cells and PTJ64i cells
[9] = test system: SW480; test: Antiproliferative activity against human SW480 cells assessed as inhibition of cell growth at 75 uM incubated for 72 hrs by MTT assay relative to control; type: functional; settings: SW480, 72 h
[10] = test system: HT-29; test: Antiproliferative activity against human HT-29 cells assessed as inhibition of cell growth incubated for 72 hrs by MTT assay; type: functional; settings: for CC50: HT-29, 72 h; how it was run: as §1
[11] = organism: Homo sapiens; test: Antiproliferative activity against human PTJ64i cells assessed as inhibition of cell growth incubated for 72 hrs by MTT assay; type: functional; how it was run: as §1
[12] = test system: ASPC1; test: Antiproliferative activity against human AsPC1 cells assessed as inhibition of cell growth incubated for 72 hrs by MTT assay; type: functional; settings: for CC50: ASPC1, 72 h; how it was run: as §1
[13] = test system: ASPC1; test: Antiproliferative activity against human AsPC1 cells assessed as inhibition of cell growth at 75 uM incubated for 72 hrs by MTT assay relative to control; type: functional; settings: ASPC1, 72 h
[14] = test system: BXPC-3; test: Antiproliferative activity against human BxPC3 cells assessed as inhibition of cell growth incubated for 72 hrs by MTT assay; type: functional; settings: for CC50: BXPC-3, 72 h; how it was run: as §1
[15] = test system: HFF-1; test: Cytotoxicity against human HFF1 cells assessed as reduction in cell viability incubated for 72 hrs by MTT assay; type: cell-based; settings: hff-1, 72 h; how it was run: as §1
[16] = test system: A498; test: Antiproliferative activity against human A498 cells assessed as inhibition of cell growth at 75 uM incubated for 72 hrs by MTT assay relative to control; type: functional; settings: A498, 72 h
[17] = test system: A498; test: Antiproliferative activity against human A498 cells assessed as inhibition of cell growth incubated for 72 hrs by MTT assay; type: functional; settings: for CC50: A498, 72 h; how it was run: as §1
[18] = test system: BXPC-3; test: Antiproliferative activity against human BxPC3 cells assessed as inhibition of cell growth at 75 uM incubated for 72 hrs by MTT assay relative to control; type: functional; settings: BXPC-3, 72 h
[19] = (§2) Antiproliferative activity against human PTJ86i cells assessed as inhibition of cell growth at 75 uM incubated for 72 hrs by MTT assay relative to control; type: functional
[20] = Selectivity index, ratio of CC50 for human HFF1 cells to CC50 for human PTJ86i cells; type: toxicity; settings: HFF1 cells and PTJ86i cells
[21] = target: T1, Peroxisome proliferator-activated receptor gamma (Homo sapiens); test: Agonist activity at GAL4-tagged human PPARgamma LBD expressed in human HepG2 cells incubated for 20 to 22 hrs by luciferase reporter gene assay; type: cell-based
[22] = test system: HepG2; test: Cytotoxicity against human HepG2 cells at >5 uM; type: cell-based
[23] = organism: Homo sapiens; test: Antiproliferative activity against human PTJ64i cells assessed as inhibition of cell growth at 75 uM incubated for 72 hrs by MTT assay relative to control; type: functional
[24] = organism: Homo sapiens; test: as §2; type: functional
[25] = target: T3, Peroxisome proliferator-activated receptor gamma (Homo sapiens, UniProt P37231); test: Antagonist activity at GAL4-tagged human PPARgamma LBD expressed in human HepG2 cells assessed as inhibition of Rosiglitazone-induced receptor transactivation incubated for 20 to 22 hrs by luciferase reporter gene assay
T3 sequence (P37231 whole entry): T1 sequence (whole entry)

- Activity [1]: inactive
Structure (SMILES): CC(C)(Oc1ccc(CCOc2ccc(/N=N/c3ccccc3)cc2)cc1)C(=O)Nc1ccccc1

- IC50 [2]: 3.2 µM
- Activity [1]: inactive
Structure (SMILES): CC(C)(Oc1ccc(CCOc2ccc(/N=N/c3ccccc3)cc2)cc1)C(=O)NS(=O)(=O)c1ccc(NC(=O)Cc2ccccc2)cc1

- IC50 [2]: 12.1 µM
- Activity [1]: inactive
Structure (SMILES): CC(C)(Oc1ccc(CCOc2ccc(NC(=O)c3ccccc3)cc2)cc1)C(=O)NCc1ccccc1

- IC50 [2]: 0.24 µM
- Activity [1]: inactive
Structure (SMILES): CC(C)(Oc1ccc(CCOc2ccc(NC(=O)c3ccccc3)cc2)cc1)C(=O)NS(=O)(=O)c1ccccc1
- inhibition [3]: Dose-dependent effect
- CC50 [3]: 7 µM
- inhibition at 75 µM [4]: 52 to 98%
- inhibition [5]: Dose-dependent effect
- inhibition [6]: Dose-dependent effect
- CC50 [6]: 7 µM
- inhibition at 75 µM [7]: 41 to 92%
- selectivity ratio [8]: > 9.45
- inhibition at 75 µM [9]: 52 to 98%
- inhibition [10]: Dose-dependent effect
- CC50 [10]: 7 µM
- inhibition [11]: Dose-dependent effect
- inhibition [12]: Dose-dependent effect
- CC50 [12]: 7 µM
- inhibition at 75 µM [13]: 41 to 92%
- inhibition [14]: Dose-dependent effect
- CC50 [14]: 7 µM
- CC50 [15]: > 24 µM
- inhibition at 75 µM [16]: 51 to 71%
- inhibition [17]: Dose-dependent effect
- CC50 [17]: 4.6 µM
- inhibition at 75 µM [18]: 41 to 92%
- inhibition at 75 µM [19]: 84 to 98%
- selectivity ratio [20]: > 11.3

- IC50 [2]: 3.32 µM
- Activity [1]: inactive
Structure (SMILES): CC(C)(Oc1ccc(CCOc2ccc(NC(=O)Nc3ccccc3)cc2)cc1)C(N)=O

Structure (SMILES): CCC(=O)NC[C@H](Cc1ccc(OCCc2nc(-c3ccccc3)oc2C)cc1)N/C(C)=C\C(=O)c1ccc(C(F)(F)F)cc1
- inhibition at 75 µM [19]: 85 to 92%

- Activity [21]: inactive
Structure (SMILES): CC(C)(CCCOc1ccc(/C=C/c2ccccc2)cc1)C(=O)NS(C)(=O)=O
- Activity [22]: Toxic

- IC50 [2]: 7 µM
- Activity [1]: inactive
Structure (SMILES): CC(C)(Oc1ccc(CCOc2ccc(NC(=O)c3ccccc3)cc2)cc1)C(N)=O

Structure (SMILES): Cc1cccc(Nc2cc(Cl)nc(SCC(=O)O)n2)c1C
- inhibition [23]: inactive
- inhibition [24]: inactive

- IC50 [2]: 1.1 µM
- Activity [1]: inactive
Structure (SMILES): CC(C)(Oc1ccc(CCOc2ccc(/N=N/c3ccccc3)cc2)cc1)C(=O)NS(=O)(=O)c1ccc([N+](=O)[O-])cc1
- inhibition [3]: Dose-dependent effect
- CC50 [3]: > 24 µM
- inhibition at 75 µM [4]: 52 to 98%
- inhibition [5]: Dose-dependent effect
- inhibition [6]: Dose-dependent effect
- CC50 [6]: > 24 µM
- inhibition at 75 µM [7]: 41 to 92%
- selectivity ratio [8]: > 8.3
- inhibition at 75 µM [9]: 52 to 98%
- inhibition [10]: Dose-dependent effect
- CC50 [10]: > 24 µM
- inhibition [11]: Dose-dependent effect
- inhibition [12]: Dose-dependent effect
- CC50 [12]: > 24 µM
- inhibition at 75 µM [13]: 41 to 92%
- inhibition [14]: Dose-dependent effect
- CC50 [14]: 17 µM
- CC50 [15]: > 24 µM
- inhibition at 75 µM [16]: 51 to 71%
- inhibition [17]: Dose-dependent effect
- CC50 [17]: > 24 µM
- inhibition at 75 µM [18]: 41 to 92%
- inhibition at 75 µM [19]: 84 to 98%
- selectivity ratio [20]: > 8.63

- IC50 [2]: 6.1 µM
- Activity [1]: inactive
Structure (SMILES): CC(C)(Oc1ccc(CCOc2ccc(NC(=O)Nc3ccccc3)cc2)cc1)C(=O)Nc1ccccc1

- Activity [21]: inactive
Structure (SMILES): CC(C)(CCCOc1ccc(/C=C/c2ccccc2)cc1)C(=O)NS(=O)(=O)c1ccccc1
- Activity [22]: Toxic

- IC50 [2]: 12.3 µM
- Activity [1]: inactive
Structure (SMILES): CC(C)(Oc1ccc(CCOc2ccc(NC(=O)c3ccccc3)cc2)cc1)C(=O)Nc1ccccc1

- IC50 [2]: 0.21 µM
- Activity [1]: inactive
Structure (SMILES): CC(C)(Oc1ccc(CCOc2ccc(/N=N/c3ccccc3)cc2)cc1)C(=O)NS(=O)(=O)c1ccc(Cl)cc1
- inhibition [3]: Dose-dependent effect
- CC50 [3]: > 24 µM
- inhibition at 75 µM [4]: 52 to 98%
- inhibition [5]: Dose-dependent effect
- inhibition [6]: Dose-dependent effect
- CC50 [6]: > 24 µM
- inhibition at 75 µM [7]: 41 to 92%
- selectivity ratio [8]: > 6.35
- inhibition at 75 µM [9]: 52 to 98%
- inhibition [10]: Dose-dependent effect
- CC50 [10]: > 24 µM
- inhibition [11]: Dose-dependent effect
- inhibition [12]: Dose-dependent effect
- CC50 [12]: > 24 µM
- inhibition at 75 µM [13]: 41 to 92%
- inhibition [14]: Dose-dependent effect
- CC50 [14]: > 24 µM
- CC50 [15]: > 24 µM
- inhibition at 75 µM [16]: 51 to 71%
- inhibition [17]: Dose-dependent effect
- CC50 [17]: > 24 µM
- inhibition at 75 µM [18]: 41 to 92%
- inhibition at 75 µM [19]: 84 to 98%
- selectivity ratio [20]: > 6.63

- Activity [21]: inactive
Structure (SMILES): CC(C)(Oc1ccc(CCOc2ccc(/N=N/c3ccccc3)cc2)cc1)C(=O)NS(C)(=O)=O
- Activity [22]: Toxic

- IC50 [25]: 14 µM
- IC50 [2]: 1.2 µM
- Imax [1]: 87%
Structure (SMILES): CC(C)(Oc1ccc(CCOc2ccc(/N=N/c3ccccc3)cc2)cc1)C(=O)NS(=O)(=O)c1ccccc1
- Activity [22]: Toxic

- IC50 [2]: 1.52 µM
- Activity [1]: inactive
Structure (SMILES): CC(C)(Oc1ccc(CCOc2ccc(NC(=O)Nc3ccccc3)cc2)cc1)C(=O)NS(=O)(=O)c1ccccc1

- IC50 [2]: 10.3 µM
- Activity [1]: inactive
Structure (SMILES): CC(C)(Oc1ccc(CCOc2ccc(NC(=O)Nc3ccccc3)cc2)cc1)C(=O)NCc1ccccc1

- Activity [1]: inactive
Structure (SMILES): CCCCNC(=O)C(C)(C)Oc1ccc(CCOc2ccc(NC(=O)c3ccccc3)cc2)cc1
